ChEMBL document CHEMBL1156565, “Discovery of (R)-4-(8-fluoro-2-oxo-1,2-dihydroquinazolin-3(4H)-yl)-N-(3-(7-methyl-1H-indazol-5-yl)-1-oxo-1-(4-(piperidin-1-yl)piperidin-1-yl)propan-2-yl)piperidine-1-carboxamide (BMS-694153): a potent antagonist of the human calcitonin gene-related peptide receptor for migraine with rapid and …” (J Med Chem, 2008)
Converted amounts (≈) assume the structure as drawn. The source made the active and inactive calls. No cut-off for these calls is given here.

What was measured:
[1] = target: Calcitonin gene-related peptide type 1 receptor (Rattus norvegicus, UniProt Q63118+Q9JJ74); assay: Displacement of [I125]CGRP from rat CGRP receptor
Chain of Calcitonin gene-related peptide type 1 receptor (Rattus norvegicus, UniProt Q63118+Q9JJ74) (Q63118 whole entry, one chain of several): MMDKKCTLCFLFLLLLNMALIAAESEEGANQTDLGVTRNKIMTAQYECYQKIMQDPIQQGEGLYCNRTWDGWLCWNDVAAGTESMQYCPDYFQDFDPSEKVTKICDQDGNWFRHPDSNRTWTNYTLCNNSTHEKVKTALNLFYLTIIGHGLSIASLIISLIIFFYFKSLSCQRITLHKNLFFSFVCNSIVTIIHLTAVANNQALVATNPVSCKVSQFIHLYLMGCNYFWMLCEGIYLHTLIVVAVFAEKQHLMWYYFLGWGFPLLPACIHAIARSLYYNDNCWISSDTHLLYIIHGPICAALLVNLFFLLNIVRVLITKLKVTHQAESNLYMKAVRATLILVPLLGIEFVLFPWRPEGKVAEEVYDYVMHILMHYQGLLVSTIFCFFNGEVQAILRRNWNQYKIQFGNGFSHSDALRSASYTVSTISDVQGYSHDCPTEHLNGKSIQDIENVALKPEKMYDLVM

[2] = Tmax in New Zealand white rabbit at 0.5 mg/kg, iv; format: ADME, organism-based, Oryctolagus cuniculus; set-up: dose 0.5 mg/kg, route intravenous; details: in vivo
Method in brief: (§1)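 Rabbits given an iv dose of 0.5 mg/kg as the reference leg for intranasal dosing. Clearance, Vss and terminal half-life were derived from the plasma concentration-time profile.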

Cytochrome P450 2C9 = Cytochrome P450 2C9 (Homo sapiens, UniProt P11712); assay: Inhibition of human recombinant CYP2C9 expressed in insect microsomes
Chain of Cytochrome P450 2C9 (P11712 whole entry): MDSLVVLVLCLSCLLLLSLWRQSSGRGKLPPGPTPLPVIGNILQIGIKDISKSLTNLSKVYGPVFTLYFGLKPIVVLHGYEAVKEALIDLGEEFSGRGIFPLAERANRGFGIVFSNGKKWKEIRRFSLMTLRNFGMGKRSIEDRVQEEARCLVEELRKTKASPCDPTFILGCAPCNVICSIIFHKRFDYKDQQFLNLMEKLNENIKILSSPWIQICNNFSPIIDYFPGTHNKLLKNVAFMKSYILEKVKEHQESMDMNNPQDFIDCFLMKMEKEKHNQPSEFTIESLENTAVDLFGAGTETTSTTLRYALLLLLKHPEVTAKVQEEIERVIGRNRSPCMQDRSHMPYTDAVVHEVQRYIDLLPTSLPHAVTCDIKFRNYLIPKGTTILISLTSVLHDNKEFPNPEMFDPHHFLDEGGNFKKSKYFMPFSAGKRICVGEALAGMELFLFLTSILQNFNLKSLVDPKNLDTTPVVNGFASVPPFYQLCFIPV

[3] = Ex vivo reversal of human alpha CGRP-induced artery dilation in human intracranial artery; format: functional
Method in brief: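 Human intracranial artery rings were wire-mounted on a force transducer and contracted with 10 mM KCl. They were then fully dilated with 1 nM hαCGRP. Antagonist was added cumulatively in half-log increments to reverse the dilation.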

[4] = Ex vivo effect on basal artery tension in human coronary artery assessed as contractility; format: functional, tissue-based
Method in brief: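 Contractility was measured in wire-mounted ex vivo human artery rings at up to 10 µM compound. Serotonin (10 µM) was added at the end of each session to give maximal contraction.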

Callithrix jacchus [5] = assay: Inhibition of human alpha CGRP-induced increase in facial blood flow in marmoset at 0.01 mg/kg, sc after 15 mins by laser Doppler flowmetry; format: functional, organism-based; set-up: dose 0.01 mg/kg
Method in brief: (§2)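 Anesthetized marmosets received iv hαCGRP (10 µg/kg) at -30, 15, 60 and 105 min. Antagonist was given sc at 0 min. Facial blood flow changes were measured by laser Doppler flowmetry and compared with vehicle-treated animals.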

[6] = target: T1, Calcitonin gene-related peptide type 1 receptor (Homo sapiens, UniProt O60894+Q16602); assay: Displacement of [I125]CGRP from human CGRP receptor in SK-N-MC cells; format: cell-based
T1 sequence (Q16602 whole entry, one chain of several): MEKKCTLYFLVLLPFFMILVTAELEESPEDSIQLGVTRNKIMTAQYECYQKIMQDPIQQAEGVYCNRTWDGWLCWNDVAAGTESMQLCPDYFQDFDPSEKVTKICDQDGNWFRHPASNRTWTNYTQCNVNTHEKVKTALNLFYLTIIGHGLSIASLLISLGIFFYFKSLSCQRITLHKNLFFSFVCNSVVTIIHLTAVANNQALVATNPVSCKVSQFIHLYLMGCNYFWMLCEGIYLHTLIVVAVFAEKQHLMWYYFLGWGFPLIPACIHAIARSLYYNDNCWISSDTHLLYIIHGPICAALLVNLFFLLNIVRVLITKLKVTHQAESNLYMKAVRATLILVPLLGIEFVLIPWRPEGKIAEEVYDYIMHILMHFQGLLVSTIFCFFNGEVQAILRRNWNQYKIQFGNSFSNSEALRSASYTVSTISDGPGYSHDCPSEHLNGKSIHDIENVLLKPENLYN

[7] = Tmax in New Zealand white rabbit at 0.3 mg/kg, intranasally; format: ADME, organism-based, Oryctolagus cuniculus; set-up: dose 0.3 mg/kg; details: in vivo, inhaled or intranasal
Method in brief: (§3)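 Rabbits dosed intranasally by spraying a solution into the nasal cavity. Plasma concentrations followed for up to 24 h. Bioavailability was calculated against an iv leg given at 0.5 mg/kg.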

Callithrix jacchus [8] = assay: Inhibition of human alpha CGRP-induced increase in facial blood flow in marmoset at 0.01 mg/kg, sc after 60 and 105 mins by laser Doppler flowmetry; format: functional, organism-based; set-up: dose 0.01 mg/kg
Method in brief: (§4)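 Anesthetised marmosets received hRCGRP 10 µg/kg IV at 45 min intervals (-30, 15, 60 and 105 min); antagonist given SC at 0 min (dose range 0.003-0.03 mg/kg), vehicle-treated group run in parallel. Facial blood flow increase after each CGRP challenge read by laser Doppler flowmetry; plasma drug levels sampled at the 15 min test time.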

Callithrix jacchus [9] = assay: Inhibition of human alpha CGRP-induced increase in facial blood flow in marmoset at 0.03 mg/kg, sc after 15, 60 and 105 mins by laser Doppler flowmetry; format: functional, organism-based; set-up: dose 0.03 mg/kg; method in brief: as §4
Calcitonin receptor = target: T2, Calcitonin receptor (Homo sapiens, UniProt P30988); assay: Displacement of [125I]calcitonin from calcitonin receptor in human T47D cells; format: cell-based
T2 sequence (P30988 whole entry): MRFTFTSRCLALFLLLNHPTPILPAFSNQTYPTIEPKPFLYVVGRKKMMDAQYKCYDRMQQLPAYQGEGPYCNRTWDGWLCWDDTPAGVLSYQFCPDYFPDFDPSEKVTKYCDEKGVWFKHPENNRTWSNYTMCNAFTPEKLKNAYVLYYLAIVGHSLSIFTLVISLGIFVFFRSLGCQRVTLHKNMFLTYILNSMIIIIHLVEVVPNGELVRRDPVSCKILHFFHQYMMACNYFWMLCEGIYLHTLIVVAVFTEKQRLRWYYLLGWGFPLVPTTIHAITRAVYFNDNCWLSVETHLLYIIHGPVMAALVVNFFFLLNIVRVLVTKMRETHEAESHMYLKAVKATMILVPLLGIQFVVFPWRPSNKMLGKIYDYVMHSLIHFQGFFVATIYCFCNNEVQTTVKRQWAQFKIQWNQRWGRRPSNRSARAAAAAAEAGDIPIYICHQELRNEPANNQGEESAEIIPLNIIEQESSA

[10] = Displacement of [I125]AMY from amylin 1 receptor expressed in CHO cells; format: cell-based
[11] = Aqueous solubility of compound at pH 1 to 6.8; format: physicochemical
Method in brief: (§5)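 Aqueous solubility measured over pH 1.0-6.8.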

[12] = Clearance in New Zealand white rabbit at 0.5 mg/kg, iv; format: ADME, organism-based, Oryctolagus cuniculus; set-up: dose 0.5 mg/kg, route intravenous; details: in vivo; method in brief: as §1
[13] = Bioavailability in sc dosed Sprague-Dawley rat in presence of PBS vehicle; format: ADME, organism-based; details: in vivo
[14] = Ex vivo inhibition of human alpha CGRP-induced artery dilation in human intracranial artery preincubated for 30 mins; format: functional
Method in brief: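 Wire-mounted human intracranial artery rings were preincubated 30 min with a single antagonist concentration (0.1-30 nM). They were then contracted with 10 mM K+ and given increasing hαCGRP to full relaxation. The CGRP curve shift was analysed by Schild analysis.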

[15] = Cmax in New Zealand white rabbit at 0.3 mg/kg, intranasally; format: ADME, organism-based, Oryctolagus cuniculus; set-up: route nasal, dose 0.3 mg/kg; details: in vivo, inhaled or intranasal; method in brief: as §3
[16] = Intrinsic permeability across human Caco-2 cells; format: ADME, cell-based; details: read-out: IP
[17] = Displacement of [I125]AM from adrenomedullin 2 receptor expressed in CHO cells; format: cell-based
[18] = Bioavailability in intratracheally dosed Sprague-Dawley rat; format: ADME, organism-based; details: in vivo, inhaled or intranasal
[19] = Tmax in New Zealand white rabbit at 0.1 mg/kg, intranasally; format: ADME, organism-based, Oryctolagus cuniculus; set-up: dose 0.1 mg/kg; details: in vivo, inhaled or intranasal; method in brief: as §3
Oryctolagus cuniculus [20] = assay: Total AUC in New Zealand white rabbit at 0.5 mg/kg, iv; format: ADME, organism-based; set-up: dose 0.5 mg/kg, route intravenous, time AUCmax; details: in vivo; method in brief: as §1
Cytochrome P450 2C19 = Cytochrome P450 2C19 (Homo sapiens, UniProt P33261); assay: Inhibition of human recombinant CYP2C19 expressed in insect microsomes
Chain of Cytochrome P450 2C19 (P33261 whole entry): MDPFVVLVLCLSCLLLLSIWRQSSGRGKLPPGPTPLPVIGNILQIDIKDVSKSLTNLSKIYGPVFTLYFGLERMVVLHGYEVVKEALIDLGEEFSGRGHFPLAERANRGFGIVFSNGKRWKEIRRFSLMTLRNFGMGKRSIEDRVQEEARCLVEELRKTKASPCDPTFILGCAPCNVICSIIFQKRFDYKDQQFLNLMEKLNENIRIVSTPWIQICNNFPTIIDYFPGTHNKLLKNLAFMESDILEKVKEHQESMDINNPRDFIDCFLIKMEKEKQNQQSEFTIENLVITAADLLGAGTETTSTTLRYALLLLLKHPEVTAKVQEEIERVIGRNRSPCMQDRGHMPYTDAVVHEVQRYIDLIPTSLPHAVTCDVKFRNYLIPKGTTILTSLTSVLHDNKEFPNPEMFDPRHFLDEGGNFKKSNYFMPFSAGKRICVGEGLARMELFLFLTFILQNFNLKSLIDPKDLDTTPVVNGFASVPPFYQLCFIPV

Callithrix jacchus [21] = assay: Inhibition of human alpha CGRP-induced increase in facial blood flow in marmoset at 0.003 mg/kg, sc by laser Doppler flowmetry; format: functional, organism-based; set-up: dose 0.003 mg/kg; method in brief: as §2
[22] = Volume of distribution at steady state in New Zealand white rabbit at 0.5 mg/kg, iv; format: ADME, organism-based, Oryctolagus cuniculus; set-up: dose 0.5 mg/kg, route intravenous; details: in vivo, read-out: Vdss; method in brief: as §1
[23] = Displacement of [I125]CGRP from marmoset CGRP receptor; set-up: species or system Callithrix jacchus
[24] = Half life in New Zealand white rabbit at 0.5 mg/kg, iv; format: ADME, organism-based, Oryctolagus cuniculus; set-up: dose 0.5 mg/kg, route intravenous; details: in vivo; method in brief: as §1
[25] = Oral bioavailability in Sprague-Dawley rat; format: ADME, organism-based; details: in vivo
Oryctolagus cuniculus [26] = assay: Total AUC in New Zealand white rabbit at 0.1 mg/kg, intranasally; format: ADME, organism-based; set-up: route nasal, time AUCmax, dose 0.1 mg/kg; details: in vivo, inhaled_or_intranasal; method in brief: as §3
[27] = Bioavailability in sc dosed Sprague-Dawley rat in presence of PG:D5W vehicle; format: ADME, organism-based; details: in vivo
Method in brief: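 Rats dosed subcutaneously in PG:D5W vehicle to determine bioavailability.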

[28] = Displacement of [I125]AM from adrenomedullin 1 receptor expressed in CHO cells; format: cell-based
[29] = Bioavailability in sc dosed cynomolgus monkey; format: ADME, organism-based, Macaca fascicularis; details: in vivo
Method in brief: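 Cynomolgus monkeys dosed subcutaneously in PG:D5W vehicle to determine bioavailability.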

[30] = Bioavailability in New Zealand white rabbit at 0.3 mg/kg, intranasally; format: ADME, organism-based, Oryctolagus cuniculus; details: in vivo, inhaled or intranasal; method in brief: as §3
[31] = Cmax in New Zealand white rabbit at 1.0 mg/kg, intranasally; details: in vivo, inhaled or intranasal
[32] = target: T1, Calcitonin gene-related peptide type 1 receptor; assay: Antagonist activity at human CGRP receptor in SK-N-MC cells assessed as inhibition of CGRP-stimulated cAMP production
[33] = Total AUC in New Zealand white rabbit at 0.3 mg/kg, intranasally; format: ADME, organism-based, Oryctolagus cuniculus; set-up: time AUCmax, route nasal, dose 0.3 mg/kg; details: in vivo, inhaled or intranasal; method in brief: as §3
[34] = Displacement of [I125]AMY from amylin 3 receptor expressed in CHO cells; format: cell-based
[35] = Fraction unbound in human serum at 10 uM; format: ADME, cell-free
Method in brief: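 Serum protein binding measured in vitro with compound at 10 µM.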

Oryctolagus cuniculus [36] = assay: Cmax in New Zealand white rabbit at 0.5 mg/kg, iv; format: ADME, organism-based; set-up: dose 0.5 mg/kg, route intravenous; details: in vivo; method in brief: as §1
[37] = Drug level in New Zealand white rabbit after 24 hrs; format: ADME, organism-based, Oryctolagus cuniculus; details: in vivo, read-out: Drug uptake
Method in brief: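 Plasma level of drug in rabbits measured 24 h after intranasal dosing of a sprayed solution.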

[38] = Oral bioavailability in cynomolgus monkey; format: ADME, organism-based, Macaca fascicularis; details: in vivo
Oryctolagus cuniculus [39] = assay: Bioavailability in New Zealand white rabbit at 0.1 mg/kg, intranasally; format: ADME, organism-based; details: in vivo, inhaled_or_intranasal, 1.0 mg/kg, in the assay text read “1.0 mg/kg” for “0.1 mg/kg”; method in brief: as §3
[40] = Aqueous solubility of compound at pH 5; format: physicochemical
Cytochrome P450 3A4 [41] = target: T3, Cytochrome P450 3A4 (Homo sapiens, UniProt P08684); assay: Inhibition of recombinant CYP3A4 expressed in insect microsomes after 45 mins in presence of BZR substrate; format: ADME, Microsome
T3 sequence (P08684 whole entry): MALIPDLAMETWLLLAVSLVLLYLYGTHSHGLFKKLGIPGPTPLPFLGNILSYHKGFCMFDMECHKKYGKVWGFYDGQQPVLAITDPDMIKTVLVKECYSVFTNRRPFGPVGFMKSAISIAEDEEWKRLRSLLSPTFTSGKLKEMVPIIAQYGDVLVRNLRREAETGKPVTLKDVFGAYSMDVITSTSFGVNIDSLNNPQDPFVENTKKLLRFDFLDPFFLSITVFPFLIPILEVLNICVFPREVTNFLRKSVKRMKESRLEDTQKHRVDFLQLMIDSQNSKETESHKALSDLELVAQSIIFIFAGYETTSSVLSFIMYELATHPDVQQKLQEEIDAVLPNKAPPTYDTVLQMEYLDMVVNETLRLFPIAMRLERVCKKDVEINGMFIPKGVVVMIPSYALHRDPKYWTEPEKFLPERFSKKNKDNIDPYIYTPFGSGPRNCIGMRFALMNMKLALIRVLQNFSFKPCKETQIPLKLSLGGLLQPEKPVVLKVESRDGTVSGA

[42] = Aqueous solubility of compound; format: physicochemical; details: buffer; method in brief: as §5
Cytochrome P450 3A4 [43] = target: T3, Cytochrome P450 3A4; assay: Inhibition of recombinant CYP3A4 expressed in insect microsomes after 20 mins in presence of BFC substrate; format: ADME, Microsome

SMILES: Cc1cc(C[C@@H](NC(=O)N2CCC(N3Cc4cccc(F)c4NC3=O)CC2)C(=O)N2CCC(N3CCCCC3)CC2)cc2cn[nH]c12
- Ki [1]: > 1000 nM
- Tmax [2]: 1.98 min
- IC50 (Cytochrome P450 2C9): > 40000 nM
- EC50 [3]: 0.06 nM
- EC50 [4]: 311 nM
- Activity (Callithrix jacchus [5]): inactive
- Ki [6]: 0.0128 nM
- Tmax [7]: 10.2 min
- Activity (Callithrix jacchus [8]): Active
- Activity (Callithrix jacchus [9]): Active
- Ki (Calcitonin receptor): > 5000 nM
- Ki [10]: > 500 nM
- solubility [11]: > 500 mg/mL
- clearance [12]: 13 mL/min/kg
- bioavailability [13]: 43%
- Kb [14]: 0.028 nM
- Cmax [15]: 360 nM
- Papp [16]: < 1.5 ×10⁻⁶ cm/s
- Ki [17]: > 5000 nM
- bioavailability [18]: 73%
- Tmax [19]: 10.2 min
- AUC (Oryctolagus cuniculus [20]): 1.1 µM·h
- IC50 (Cytochrome P450 2C19): > 40000 nM
- Activity (Callithrix jacchus [21]): inactive
- Vd [22]: 2.7 L/kg
- Ki [23]: 0.078 nM
- half-life [24]: 660 min
- bioavailability [25]: ≤ 0.3%
- AUC (Oryctolagus cuniculus [26]): 1.3 µM·h
- bioavailability [27]: 81%
- Ki [28]: > 5000 nM
- bioavailability [29]: 76%
- bioavailability [30]: 55.2%
- Cmax [31]: 1200 nM
- EC50 [32]: 0.0345 nM
- AUC [33]: 0.36 µM·h
- Ki [34]: > 5000 nM
- fraction unbound at 10 µM [35]: 0.35
- Cmax (Oryctolagus cuniculus [36]): 8200 nM
- concentration at 24 h [37]: > 10 nM
- bioavailability [38]: ≤ 0.3%
- F (Oryctolagus cuniculus [39]): 59%

SMILES: Cc1cc(C[C@@H](NC(=O)N2CCC(N3Cc4ccccc4NC3=O)CC2)C(=O)N2CCC(N3CCCCC3)CC2)cc2cn[nH]c12
- Ki [6]: 0.01 nM
- solubility [40]: 15 mg/mL (≈ 23.9 mM)

SMILES: O=C(N[C@H](Cc1csc2ccccc12)C(=O)N1CCC(N2CCCCC2)CC1)N1CCC(N2Cc3ccccc3NC2=O)CC1
- IC50 (Cytochrome P450 3A4 [41]): 84 nM
- Ki [6]: 0.55 nM
- Activity [42]: Not Active
- IC50 (Cytochrome P450 3A4 [43]): 870 nM

SMILES: O=C(N[C@H](Cc1ccc2[nH]ncc2c1)C(=O)N1CCC(N2CCCCC2)CC1)N1CCC(N2Cc3ccccc3NC2=O)CC1
- IC50 (Cytochrome P450 3A4 [41]): 4000 nM
- Activity [42]: Not Active
- IC50 (Cytochrome P450 3A4 [43]): > 40000 nM
